# Data from ChEMBL document CHEMBL2086314, “Synthesis and anticonvulsant activity of new N-Mannich bases derived from 3-(2-fluorophenyl)- and 3-(2-bromophenyl)-pyrrolidine-2,5-diones. Part II” (Bioorg Med Chem, 2012).
# Activity calls are given as the source filed them. The calls are words filed in the database; no cut-off is given here.
# Key:
# [1] = system: Mus musculus; assay: Anticonvulsant activity in CF-1 albino mouse assessed as protection against 6 Hz psychomotor seizure at 75 mg/kg, ip measured after 0.25 hrs; type: functional; conditions: route intraperitoneal
# Method in brief: (§1)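 6-Hz psychomotor seizure in male CF-1 mice, compound suspended in 0.5% methylcellulose/water, given ip (100 or 75 mg/kg). Corneal stimulation with 0.2 ms monopolar rectangular pulses at 6 Hz for 3 s, 32 mA, constant-current device. Protected if normal exploratory behaviour resumes within 10 s. Tested 0.25–4 h after dosing; value is mice protected out of four.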
# [2] = system: Rattus norvegicus; assay: Anticonvulsant activity in po dosed maximum electric shock-induced Sprague-Dawley rat assessed as time of peak effect; type: functional
# Method in brief: (§2)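 Male Sprague–Dawley rats dosed orally (0.5% methylcellulose suspension). MES 150 mA, 60 Hz, 0.2 s; rotarod impairment is failure to keep balance for 1 min. Groups of eight, at the previously estimated time of peak effect, with doses varied until at least three points fell in the 10–90% range. ED50/TD50 with 95% confidence intervals from regression; PI = TD50/ED50.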
# [3] = system: Mus musculus; assay: Anticonvulsant activity in CF-1 albino mouse assessed as protection from maximal electric shock-induced seizures at 300 mg/kg, ip measured after 0.5 hrs; type: functional, organism-based; set-up: dose 300 mg/kg
# Method in brief: (§3)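 Male CF-1 mice dosed ip at 30, 100 or 300 mg/kg, suspension in 0.5% methylcellulose/water. MES: corneal electrodes primed with electrolyte containing anaesthetic, 50 mA, 60 Hz, 0.2 s. Examined 0.5 and 4 h after dosing. Value is the minimum dose protecting half or more of the animals.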
# [4] = species on record: Rattus norvegicus; assay: Protective index, ratio of TD50 for Sprague-Dawley rat to ED50 for Sprague-Dawley rat assessed as protection from maximum electric shock-induced seizures; type: functional; method in brief: as §2
# [5] = Neurotoxicity in po dosed Sprague-Dawley rat assessed as motor impairment measured at time of peak effect by rotarod test; type: toxicity, organism-based; conditions: in vivo; method in brief: as §2
# [6] = system: Mus musculus; assay: Anticonvulsant activity in ip dosed CF-1 albino mouse assessed as protection from maximal electric shock-induced seizures measured after 4 hrs; type: functional; conditions: read-out: MED; method in brief: as §3
# [7] = system: Mus musculus; assay: Anticonvulsant activity in CF-1 albino mouse assessed as protection against 6 Hz psychomotor seizure at 75 mg/kg, ip measured after 1 hr; type: functional; conditions: route intraperitoneal; method in brief: as §1
# [8] = system: Mus musculus; assay: Anticonvulsant activity in CF-1 albino mouse assessed as protection against 6 Hz psychomotor seizure at 75 mg/kg, ip measured after 4 hrs; type: functional; conditions: route intraperitoneal; method in brief: as §1
# [9] = system: Mus musculus; assay: Anticonvulsant activity in CF-1 albino mouse assessed as protection against 6 Hz psychomotor seizure at 75 mg/kg, ip measured after 2 hrs; type: functional; conditions: route intraperitoneal; method in brief: as §1
# [10] = system: Rattus norvegicus; assay: Neurotoxicity in Sprague-Dawley rat assessed as motor impairment at 30 mg/kg, po by rotarod test; type: toxicity, organism-based; set-up: dose 30 mg/kg, route oral; conditions: in vivo
# Method in brief: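 Male Sprague–Dawley rats, four animals, oral 30 mg/kg in 0.5% methylcellulose/water. Motor impairment on the rotarod (failure to keep balance for 1 min) assessed alongside MES at five times from 0.25 to 4 h.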
# [11] = system: Rattus norvegicus; assay: Anticonvulsant activity in Sprague-Dawley rat assessed as protection from maximum electric shock-induced seizures at 30 mg/kg, po measured after 1 hr; type: functional
# Method in brief: (§4)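 Male Sprague–Dawley rats, four per group, given 30 mg/kg orally as a suspension in 0.5% methylcellulose/water. MES stimulus 150 mA, 60 Hz, 0.2 s via corneal electrodes. Tested at 0.25, 0.5, 1, 2 and 4 h; value is rats protected out of four.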
# [12] = system: Mus musculus; assay: Neurotoxicity in CF-1 albino mouse assessed as motor impairment at 300 mg/kg, ip measured after 0.5 hrs by rotarod test; type: toxicity, organism-based; set-up: dose 300 mg/kg, route intraperitoneal; conditions: in vivo
# Method in brief: (§5)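 Rotarod neurotoxicity in male CF-1 mice given ip doses of 30, 100 or 300 mg/kg (0.5% methylcellulose suspension), examined 0.5 and 4 h after dosing. Impairment means failing to hold balance on the rod for 1 min. Value is the minimum dose causing toxicity in half or more of the animals; response comments are recorded.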
# [13] = system: Rattus norvegicus; assay: Anticonvulsant activity in Sprague-Dawley rat assessed as protection from maximum electric shock-induced seizures at 30 mg/kg, po measured after 0.5 hrs; type: functional; method in brief: as §4
# [14] = system: Rattus norvegicus; assay: Anticonvulsant activity in po dosed Sprague-Dawley rat assessed as protection from maximum electric shock-induced seizures; type: functional; method in brief: as §2
# [15] = system: Rattus norvegicus; assay: Anticonvulsant activity in Sprague-Dawley rat assessed as protection from maximum electric shock-induced seizures at 30 mg/kg, po measured after 0.25 hrs; type: functional; method in brief: as §4
# [16] = system: Rattus norvegicus; assay: Anticonvulsant activity in Sprague-Dawley rat assessed as protection from maximum electric shock-induced seizures at 30 mg/kg, po measured after 4 hrs; type: functional; method in brief: as §4
# [17] = system: Mus musculus; assay: Neurotoxicity in CF-1 albino mouse assessed as motor impairment at 300 mg/kg, ip measured after 4 hrs by rotarod test; type: toxicity, organism-based; set-up: dose 300 mg/kg, route intraperitoneal; conditions: in vivo; method in brief: as §5
# [18] = system: Rattus norvegicus; assay: Anticonvulsant activity in Sprague-Dawley rat assessed as protection from maximum electric shock-induced seizures at 30 mg/kg, po measured after 2 hrs; type: functional; method in brief: as §4
# [19] = system: Mus musculus; assay: Anticonvulsant activity in CF-1 albino mouse assessed as protection against 6 Hz psychomotor seizure at 75 mg/kg, ip measured after 0.5 hrs; type: functional; conditions: route intraperitoneal; method in brief: as §1
# [20] = system: Mus musculus; assay: Anticonvulsant activity in ip dosed CF-1 albino mouse assessed as protection against 6 Hz psychomotor seizures; type: functional
# Method in brief: (§6)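 6-Hz test (32 mA, 0.2 ms pulses at 6 Hz for 3 s, corneal) in male CF-1 mice dosed ip. Quantified at the time of peak effect in groups of eight across at least three doses giving 10–90% effect. ED50 and TD50 (minimal neurological toxicity) obtained by regression; PI = TD50/ED50.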
# [21] = system: Mus musculus; assay: Neurotoxicity in CF-1 albino mouse assessed as loss of […] reflex at 300 mg/kg, ip measured after 0.5 hrs by rotarod test; type: toxicity, organism-based; set-up: dose 300 mg/kg, route intraperitoneal; conditions: in vivo; method in brief: as §5
# [22] = Neurotoxicity in ip dosed CF-1 albino mouse assessed as motor impairment by rotarod test; type: toxicity, organism-based; conditions: in vivo
# [23] = system: Mus musculus; assay: Anticonvulsant activity in ip dosed 6 Hz psychomotor-induced seizure in CF-1 albino mouse assessed as time of peak effect; type: functional
# [24] = system: Mus musculus; assay: Anticonvulsant activity in CF-1 albino mouse assessed as protection against 6 Hz psychomotor seizure at 100 mg/kg, ip measured after 1 hr; type: functional; conditions: route intraperitoneal; method in brief: as §1
# [25] = system: Mus musculus; assay: Anticonvulsant activity in CF-1 albino mouse assessed as protection against 6 Hz psychomotor seizure at 100 mg/kg, ip measured after 4 hrs; type: functional; conditions: route intraperitoneal; method in brief: as §1
# [26] = system: Mus musculus; assay: Anticonvulsant activity in CF-1 albino mouse assessed as protection against 6 Hz psychomotor seizure at 100 mg/kg, ip measured after 2 hrs; type: functional; conditions: route intraperitoneal; method in brief: as §1
# [27] = system: Mus musculus; assay: Anticonvulsant activity in ip dosed CF-1 albino mouse assessed as protection against subcutaneous pentylenetetrazol-induced seizures measured after 0.5 hrs; type: functional; conditions: read-out: MED
# Method in brief: (§7)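 scPTZ test in male CF-1 mice. Compound suspended in 0.5% methylcellulose/water, ip at 30, 100 or 300 mg/kg. Pentylenetetrazole 85 mg/kg (CD97, clonic seizures lasting at least 5 s) given subcutaneously at the test time, read at 0.5 and 4 h. Value is the minimum dose protecting half or more of the animals.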
# [28] = system: Mus musculus; assay: Anticonvulsant activity in ip dosed CF-1 albino mouse assessed as protection from maximal electric shock-induced seizures measured after 0.5 hrs; type: functional; conditions: read-out: MED; method in brief: as §3
# [29] = system: Mus musculus; assay: Anticonvulsant activity in CF-1 albino mouse assessed as protection against 6 Hz psychomotor seizure at 100 mg/kg, ip measured after 0.25 hrs; type: functional; conditions: route intraperitoneal; method in brief: as §1
# [30] = system: Mus musculus; assay: Anticonvulsant activity in CF-1 albino mouse assessed as protection against 6 Hz psychomotor seizure at 100 mg/kg, ip measured after 0.5 hrs; type: functional; conditions: route intraperitoneal; method in brief: as §1
# [31] = system: Mus musculus; assay: Anticonvulsant activity in ip dosed CF-1 albino mouse assessed as protection against subcutaneous pentylenetetrazol-induced seizures measured after 4 hrs; type: functional; conditions: read-out: MED; method in brief: as §7
# [32] = species on record: Mus musculus; assay: Protective index, ratio of TD50 for CF-1 albino mouse to ED50 for CF-1 albino mouse assessed as protection from 6 Hz psychomotor seizure; type: functional; method in brief: as §6
# [33] = system: Mus musculus; assay: Neurotoxicity in ip dosed CF-1 albino mouse assessed as motor impairment measured after 0.5 hrs by rotarod test; type: toxicity, organism-based; conditions: in vivo; method in brief: as §5
# [34] = system: Mus musculus; assay: Neurotoxicity in CF-1 albino mouse assessed as inability to grasp rotarod at 300 mg/kg, ip measured after 0.5 hrs by rotarod test; type: toxicity, organism-based; set-up: dose 300 mg/kg, route intraperitoneal; conditions: in vivo; method in brief: as §5
# [35] = system: Mus musculus; assay: Neurotoxicity in CF-1 albino mouse assessed as myoclonic jerks at 300 mg/kg, ip measured after 4 hrs by rotarod test; type: toxicity, organism-based; set-up: dose 300 mg/kg, route intraperitoneal; conditions: in vivo
compound,measurement,setting,value
O=C1CC(c2ccccc2Br)C(=O)N1CN1CCN(c2cccc(Cl)c2)CC1 (racemic),Activity,[1],25%
same,Time,[2],4 h
same,Activity,[3],inactive
same,Ratio TD50/ED50,[4],4.77
same,TD50,[5],126 mg/kg
same,minimal effective dose,[6],100 mg/kg
same,Activity,[7],25%
same,Activity,[8],25%
same,Activity,[9],25%
same,Activity,[10],Non-toxic
same,Activity,[11],50%
same,Activity,[12],Non-toxic
same,Activity,[13],25%
same,ED50,[14],26.4 mg/kg
same,Activity,[15],0%
same,Activity,[16],100%
same,Activity,[17],Non-toxic
same,Activity,[18],100%
same,Activity,[19],25%
O=C1CC(c2ccccc2F)C(=O)N1CN1CCOCC1 (racemic),ED50,[20],103 mg/kg
same,Activity,[21],Toxic
same,TD50,[22],253 mg/kg
same,Time,[23],4 h
same,minimal effective dose,[6],100 mg/kg
same,Activity,[24],100%
same,Activity,[25],25%
same,Activity,[26],75%
same,minimal effective dose,[27],300 mg/kg
same,minimal effective dose,[28],100 mg/kg
same,Activity,[29],100%
same,Activity,[30],100%
same,minimal effective dose,[31],300 mg/kg
same,Ratio TD50/ED50,[32],2.46
same,Activity,[10],Non-toxic
same,MTC,[33],300 mg/kg
same,Activity,[11],50%
same,Activity,[34],Toxic
same,Activity,[13],25%
same,Activity,[15],25%
same,Activity,[16],25%
same,Activity,[17],Non-toxic
same,Activity,[18],50%
same,Activity,[35],Toxic
